Published values pooled from the literature.
Each line is one published result; the experiments were not run side by side.
Target: Mitogen-activated protein kinase kinase kinase kinase 5 (MAP4K5, Homo sapiens, UniProt Q9Y4K4)

CCS(=O)(=O)c1cc2cc(C[C@](O)(CC(C)(C)c3ccc(F)cc3C(N)=O)C(F)(F)F)[nH]c2cn1 gave a remaining binding of 100% (cell-free assay; competition with immobilised ligand; 1 µM).
O=C(NCC1CCOCC1)c1n[nH]cc1NC(=O)c1c(F)cccc1F has a remaining binding of 89% (binding; competition with immobilised ligand; 1 µM).
For N[C@H]1CCN(c2nccc(-c3cnn4ncccc34)n2)C1, the remaining binding was 100% (binding; 1 µM).
With COc1cnc(Nc2cccc(S(N)(=O)=O)c2)nc1N1CCN(c2ccccc2)CC1 the remaining binding was 100% (binding; competition with immobilised ligand; 1 µM).
For O=C(NCc1ncc(C(F)(F)F)cc1Cl)c1ccc2c(c1)C1(CCS(=O)(=O)CC1)[C@@H](C1CC1)N2S(=O)(=O)c1ccc(F)cc1, the remaining binding was 100% (cell-free assay; competition with immobilised ligand; 1 µM).
For COc1ncc2cc3ccccc3nc2c1C#N, the remaining binding was 95% (cell-free assay; competition with immobilised ligand; 5 µM).
O=C(N1CCS(=O)(=O)CC1)N1C[C@H](c2ccc(OC(F)(F)F)cc2)C[C@H](c2nc(C3CC3)no2)C1 gave a remaining binding of 100% (cell-free assay; competition with immobilised ligand; 1 µM).
The remaining binding of CN(c1nccc(-c2cnn3ncccc23)n1)C1CC1 is reported as 3.2% (binding; 1 µM).
C[C@@H](c1ccc(-n2cnc3c(N)ncnc32)cc1)N1CCc2nn(C)c(Cc3ccccc3)c2C1=O gave a remaining binding of 87% (binding; competition with immobilised ligand; 0.1 µM).
With CN(c1ccnc(CNc2nc(Nc3ccc4c(c3)CC(=O)N4)ncc2C(F)(F)F)n1)S(C)(=O)=O the remaining binding was 72% (cell-free assay; competition with immobilised ligand; 1 µM).
F[C@@H]1CCN(c2nccc(-c3cnn4ncccc34)n2)C1 has a remaining binding of 79% (binding; 1 µM).
CCN1CCN(Cc2ccc(C(=O)Nc3ccc(C)c(Oc4ccc5c(c4)CC(=O)N5)c3)cc2C(F)(F)F)CC1 gave a remaining binding of 100% (binding; competition with immobilised ligand; 1 µM).
With O=C(c1ccc(Nc2ncc(Cl)c(-c3ccc(Cl)s3)n2)cc1)N1CCC(N2CCCC2)CC1 the remaining binding was 45% (binding; competition with immobilised ligand; 1 µM).
For CN(CCCC(F)(F)F)c1nccc(-c2cnn3ncccc23)n1, the remaining binding was 100% (binding; 1 µM).
O=C(NCCCN1CCOCC1)c1ccc(Nc2ncc(Cl)c(-c3ccc(Cl)s3)n2)cc1 has a remaining binding of 63% (binding; competition with immobilised ligand; 1 µM).
The remaining binding of CC(=O)Nc1c(C(C)=O)c(=O)n(C)c2nc(-c3ccc(Cl)cc3Cl)c(-c3ccc(Cl)cc3)cc12 is reported as 100% (cell-free assay; competition with immobilised ligand; 1 µM).
C[C@H]1CCN(c2nccc(-c3cnn4ncccc34)n2)C1 gave a remaining binding of 90% (binding; 1 µM).
CC(=O)c1c(NS(C)(=O)=O)c2cc(-c3ccc(Cl)cc3)c(-c3ccc(Cl)cc3Cl)nc2n(C)c1=O gave a remaining binding of 100% (cell-free assay; competition with immobilised ligand; 1 µM).
CN(C)c1ncc(F)c(-c2cnn3ncccc23)n1 gave a remaining binding of 100% (binding; 1 µM).
With Cc1cnc(Nc2ccc(C(=O)N3CCC(N4CCCC4)CC3)cc2)nc1-c1cc2ccccc2s1 the remaining binding was 51% (binding; competition with immobilised ligand; 1 µM).
